These results are taken from ChEMBL document CHEMBL3112439, “Inhibition of long chain fatty acyl-CoA synthetase (ACSL) and ischemia reperfusion injury” (Bioorg Med Chem Lett, 2014).

Assay [1] can be described thus: Inhibition of ACSL in mouse solubilized bEND.3 cells using [14C]-palmitic acid as substrate after 2 mins by liquid scintillation spectrometric analysis. As to conditions: BEND3, 2 min. A digest of the protocol: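 ACSL activity in solubilized bEND3 brain endothelial cells; reaction velocity measured across a range of inhibitor concentrations. EC50 obtained by fitting velocity vs. inhibitor concentration to a constrained three-parameter log(inhibitor) vs. response function.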

Assay [2] is filed under the species Mus musculus. Put plainly: Effect on mean extractable lipid mass in mouse bEND.3 cells at 15 uM relative to control. The class given is functional, cell-based. In outline:
(§1)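 In situ assay in intact bEND3 brain endothelial cells given [14C]-palmitic acid; test agents at 15 μM (triacsin C reference at 1.5 μM). Radioactivity measured in the extractable lipid fraction, the aqueous layer and the media, with total recovery summed (lipid + aqueous + media); lipid mass extracted also determined. Treated groups compared with control by one-way ANOVA and Dunnett's t test; n = 3 to 9 independent experiments.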

The species named for assay [3] is Mus musculus. In words: Inhibition of ACSL in mouse solubilized bEND.3 cells using [14C]-palmitic acid as substrate assessed as decrease in radioactivity in aqueous layer at 15 uM after 2 hrs by liquid scintillation spectrometric analysis.
The species named for assay [4] is Mus musculus. In words: Inhibition of ACSL in mouse solubilized bEND.3 cells using [14C]-palmitic acid as substrate assessed as effect on total recovery of radioactive substrate at 15 uM after 2 hrs by liquid scintillation spectrometric analysis. A digest of the protocol:
as §1

The species named for assay [5] is Mus musculus. Put plainly: Inhibition of ACSL in mouse solubilized bEND.3 cells using [14C]-palmitic acid as substrate assessed as increase in unincorporated radioactivity in media at 15 uM after 2 hrs by liquid scintillation spectrometric analysis. A digest of the protocol: as §1
For assay [6], the species on record is Mus musculus. In words: Inhibition of ACSL in mouse […] bEND.3 cells assessed as inhibition of [14C]-palmitate incorporation into extractable lipids at 15 uM after 2 hrs by liquid scintillation spectrometric analysis. A digest of the protocol:
as §1

Assay [7] has as its system Leukocyte. Put plainly: Inhibition of Sprague-Dawley rat leukocytes recruitment assessed as inhibition of cell adhesion in unbranched post-capillary venules of mesentery at 50 uM measured at 120 mins. Format: functional, tissue-based. In outline:
(§2)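 Leukocyte recruitment induced by L-NAME, used as an ischemia model, in post-capillary venules of the mesentery. Rolling, adhesion and extravasation scored at 120 minutes with or without compound at 5 or 50 μM; vehicle-alone group included. Mean ± SEM of 3 to 7 independent experiments.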

The subject of assay [8] is Leukocyte. In words: Inhibition of Sprague-Dawley rat leukocytes recruitment assessed as inhibition of cell extravasation in unbranched post-capillary venules of mesentery at 50 uM measured at 120 mins. Format: functional, tissue-based. A digest of the protocol:
as §2

In assay [9] the test system is Leukocyte. Put plainly: Inhibition of Sprague-Dawley rat leukocytes recruitment assessed as inhibition of cell extravasation in unbranched post-capillary venules of mesentery at 5 uM measured at 120 mins. The class given is functional, tissue-based. In outline: (§3)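 Recruitment was induced by L-NAME. Rolling, adhesion and extravasation were counted in post-capillary venules of the mesentery at 120 min. Compound was present at 5 or 50 μM, and vehicle-alone controls were run. Results are mean ± SEM of 3 to 7 independent experiments.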

Assay [10] concerns Leukocyte. In words: Inhibition of Sprague-Dawley rat leukocytes recruitment assessed as inhibition of cell rolling in unbranched post-capillary venules of mesentery at 5 uM measured at 120 mins. Format: functional, tissue-based. In outline: as §3
In assay [11] the test system is Leukocyte. Put plainly: Inhibition of Sprague-Dawley rat leukocytes recruitment assessed as inhibition of cell rolling in unbranched post-capillary venules of mesentery at 50 uM measured at 120 mins. Format: functional, tissue-based. In outline:
as §2

For assay [12], the system named is Leukocyte. Put plainly: Inhibition of Sprague-Dawley rat leukocytes recruitment assessed as inhibition of cell adhesion in unbranched post-capillary venules of mesentery at 5 uM measured at 120 mins. Format: functional, tissue-based. A digest of the protocol: as §3
Assay [13] is filed under the species Mus musculus. In words: Effect on mean extractable lipid mass in mouse bEND.3 cells at 1.5 uM relative to control. Format: functional, cell-based. In outline: (§4)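 Intact bEND3 brain endothelial cells were labelled with [14C]-palmitic acid with inhibitor at a single concentration, against untreated control cultures. Radioactivity was measured in the extractable lipid fraction, the aqueous fraction and the medium, and total recovery was summed (lipid + aqueous + media). Lipid mass was expressed as % of control. Groups were compared with control by one-way ANOVA and Dunnett's test; n = 3 to 9 independent experiments.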

The species entered for assay [14] is Mus musculus. In words: Inhibition of ACSL in mouse solubilized bEND.3 cells using [14C]-palmitic acid as substrate assessed as decrease in radioactivity in aqueous layer at 1.5 uM after 2 hrs by liquid scintillation spectrometric analysis.
The species named for assay [15] is Mus musculus. In words: Inhibition of ACSL in mouse […] bEND.3 cells assessed as inhibition of [14C]-palmitate incorporation into extractable lipids at 1.5 uM after 2 hrs by liquid scintillation spectrometric analysis. In outline: as §4
For assay [16], the species on record is Mus musculus. In words: Inhibition of ACSL in mouse solubilized bEND.3 cells using [14C]-palmitic acid as substrate assessed as effect on total recovery of radioactive substrate at 1.5 uM after 2 hrs by liquid scintillation spectrometric analysis. A digest of the protocol: as §4
For assay [17], the species on record is Mus musculus. Put plainly: Inhibition of ACSL in mouse solubilized bEND.3 cells using [14C]-palmitic acid as substrate assessed as increase in unincorporated radioactivity in media at 1.5 uM after 2 hrs by liquid scintillation spectrometric analysis. In outline: as §4

Each structure is given as a SMILES string. pEC50: −log10 of the molar value. Active and inactive are the calls of the source. The rule behind the calls is not given here.

In [1], `CCC/C=C/C/C=C/C=C/CNN1CCCS1(=O)=O` showed a pEC50 of 3.79.

In the case of `CCC/C=C/C/C=C/C=C/Cn1oc(=O)[nH]c1=O`, the pEC50 in assay [1] was 4.27.

Consider `C=CCCCCCCCCCN(O)/N=N/c1ccc(C(=O)O)cc1`, for which, in assay [1], the pEC50 is 4.14.

Take `C=CCCCCCCCCCNc1ccc(C(=O)O)cc1`: in the assay filed under Mus musculus [2], the outcome was inactive. In addition, the inhibition entry in the assay filed under Mus musculus [3], in the assay filed under Mus musculus [4], in the assay listed under Mus musculus [5] and in the assay filed under Mus musculus [6] was “Active” each time. Besides, the pEC50 in assay [1] was 5.31.

On to `CCC/C=C/C/C=C/C=N/N1CCCS1(=O)=O`, for which the result in the assay listed under Mus musculus [2] was Active. Moreover, the inhibition result in the assay filed under Mus musculus [3] and in the assay listed under Mus musculus [5] was “inactive” each time. In assay [1], this compound gave a pEC50 of 3.77.

`CCC/C=C/C/C=C/C=C/CNO` showed a pEC50 in [1] of 4.83.

As to `CCC/C=C/C/C=C/C=C/CNc1ccc(C(=O)O)cc1`, the inhibition result with Leukocyte [7], in the assay filed under Mus musculus [3], in the assay listed under Mus musculus [4], in the assay on Leukocyte [8], in the assay on Leukocyte [9] and with Leukocyte [10] was “Active” in each case. Besides, the inhibition entry in the assay listed under Mus musculus [5], in the assay on Leukocyte [11], in the assay with Leukocyte [12] and in the assay filed under Mus musculus [6] was “Active” each time. Moreover, the result in the assay listed under Mus musculus [2] was inactive. Moreover, the pEC50 in assay [1] was 5.23.

For the compound `CCC/C=C/C/C=C/CN(O)/N=N/c1ccc(C(=O)O)cc1`, the result in the assay filed under Mus musculus [2] was inactive. Besides, the inhibition entry in the assay listed under Mus musculus [3], in the assay listed under Mus musculus [4], in the assay listed under Mus musculus [5] and in the assay listed under Mus musculus [6] was “Active” in each case. In assay [1], this compound had a pEC50 of 4.57.

In assay [1], `CCC/C=C/C/C=C/C=C/CN(O)/N=N/c1ccc(C(=O)O)cc1` showed a pEC50 of 4.13.

Take `C=CCCCCCCCCCn1oc(=O)[nH]c1=O`: the pEC50 in assay [1] is 5.04.

Turning to `C=CCCCCCCCCCNO`, the inhibition entry in the assay with Leukocyte [7], in the assay filed under Mus musculus [3], in the assay filed under Mus musculus [4], in the assay on Leukocyte [8], in the assay listed under Mus musculus [5] and with Leukocyte [11] was “Active” each time. Further, the inhibition entry in the assay listed under Mus musculus [6] is “Active”. The result in the assay filed under Mus musculus [2] was inactive. This compound showed a pEC50 in [1] of 4.15.

In [1], `CCC/C=C/C/C=C/C=C/C=N/NN=O` [TRIACSIN C] had a pEC50 of 6.45. For the same compound, the result in the assay listed under Mus musculus [13] was inactive. In addition, the inhibition result in the assay on Leukocyte [9], in the assay listed under Mus musculus [14], in the assay with Leukocyte [10], in the assay listed under Mus musculus [15], in the assay listed under Mus musculus [16] and in the assay filed under Mus musculus [17] was “Active” each time. The inhibition entry in the assay with Leukocyte [12] was “Active”.

As for `C=CCCCCCCCCCNc1ccc(C(=O)O)c(O)c1`, the outcome in the assay listed under Mus musculus [2] was inactive. In addition, the inhibition result in the assay listed under Mus musculus [3], in the assay filed under Mus musculus [4], in the assay filed under Mus musculus [5] and in the assay listed under Mus musculus [6] was “Active” throughout. In [1], this compound had a pEC50 of 5.16.
